# Compound activity: PubChem BioAssay, several laboratories
# Compounds with a hit are over-represented: about 1.6% of the library has one in this group of screens.
# SUMO HTRF inh = inhibitors of human SUMOylation (UBC9); inhibition, % at 35 µM; AID 2006; HTRF SUMOylation assay, SAE1/SAE2 + UBC9, in vitro; 290,000 tested, 0.36% active; in the data active = inhibition above about 50%, passing the limit was not always enough
# Target sequence (P63279 whole entry, looked up): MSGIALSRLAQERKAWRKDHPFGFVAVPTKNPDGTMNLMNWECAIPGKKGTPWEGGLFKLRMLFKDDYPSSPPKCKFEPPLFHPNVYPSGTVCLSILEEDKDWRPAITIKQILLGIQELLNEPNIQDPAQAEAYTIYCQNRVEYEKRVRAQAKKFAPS
# p97 inhibitor = blocks human p97 ATPase activity; P55072; recombinant p97 ATPase, Kinase-Glo ATP luminescence, 3 h; inhibition, % at 8 µM; 220,000 tested, 0.42% active; in the data active = inhibition above about 15%;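 also: 0% = DMSO vehicle and 100% = wells lacking enzyme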
# eIF4E 4G PPI = eIF4E/eIF4G interaction inhibition in translation initiation. P63073+Q04637. AID 782. 220,000 tested, 0.37% active. TR-FRET eIF4E-eIF4GI(517-606) binding, 2 h. inhibition, % at 21.7 µM;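 also: 0% = full FRET control wells and 100% = background wells lacking eIF4GI fragment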
# 14-3-3 Bad inh = disrupts binding of bovine 14-3-3 zeta to phospho-Bad peptide | P63103 | TR-FRET 14-3-3zeta/Dy647-pBad peptide displacement, 1 h | inhibition, % at 21.7 µM | 220,000 tested, 0.71% active | AID 781;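 active = inhibition above about 70%, limit read from the data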;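 also: 0% = full 14-3-3 plus peptide FRET controls and 100% = background without 14-3-3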
# Target sequence (P63103 whole entry, looked up): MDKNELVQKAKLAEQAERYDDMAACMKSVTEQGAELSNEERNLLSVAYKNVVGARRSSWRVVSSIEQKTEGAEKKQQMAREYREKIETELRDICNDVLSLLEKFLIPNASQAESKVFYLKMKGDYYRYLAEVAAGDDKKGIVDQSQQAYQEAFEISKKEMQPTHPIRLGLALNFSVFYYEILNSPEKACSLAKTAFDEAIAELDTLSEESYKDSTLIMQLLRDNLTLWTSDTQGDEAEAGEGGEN
# p47phox inh = blocks human p47phox regulatory protein of NADPH oxidases | P14598 | inhibition, % at 24.7 µM | 220,000 tested, 0.53% active | p47phox/p22phox peptide binding, fluorescence polarization, 2 h | AID 1274;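 also: 0% = p47phox with labelled peptide and 100% = labelled peptide alone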
# TbMetRS inhib = blocks T. brucei methionyl-tRNA synthetase activity. purified T. brucei MetRS, ATP depletion, Kinase-Glo luminescence. inhibition, % at 11.9 µM. 360,000 tested, 0.4% active. AID 624268;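 active = inhibition above a per-plate cutoff of the control wells' mean inhibition plus 3 SD, cut at about 5.5% in these data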;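 also: 0% = DMSO wells median and 100% = median of wells with control inhibitor compound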
#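 Material – parasite MetRS enzyme · Medium – HEPES-MgCl2-KCl buffer plus DTT, spermine, BSA, pyrophosphatase · Reagent – ATP, methionine and E. coli bulk tRNA substrates · Times – 15 min enzyme-compound preincubation, 2 h reaction, 10 min detection, 25 °C · Measured by – luminescence of leftover ATP · Evaluation – percent inhibition relative to median high and low control wells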
# An asterisk follows results filed as active; / = not tested or not shown; + = active, no number; [ ] = another dose, or the depositor's remark.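 The calls were made as follows, unless noted: active = inhibition above about 30% (limit read from the data); inactive = the rest.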
SMILES,SUMO HTRF inh,p97 inhibitor,eIF4E 4G PPI,14-3-3 Bad inh,p47phox inh,TbMetRS inhib
COC(Cc1n[nH]c(=S)n1-c1ccccc1)OC,34,2,5,76*,0,-1
CC(OCC(O)CN(C)CCOc1ccccc1)c1ccc(Cl)cc1 (centres undefined),10,-11,3,74*,-2,0
COc1c[nH]n(-c2ccccc2)c(=O)c1=O,/,/,/,/,/,0
Cc1ccc2oc(Nc3nc(-c4ccccc4)cc(=O)[nH]3)nc2c1,11,-2,23,88*,45*,/
CCC(=NCc1ccccc1)C1=C(O)C(C(=O)OC)C(C)(C)CC1=O (centres undefined),26,3,0,-14,-11,-1
Cn1nc(C(F)(F)F)c(-c2ccc(F)cc2)c1NC(=O)c1ccco1,14,0,-11,5,1,0
COc1cccc(CN2CC(C(=O)NCCc3ccc(C)s3)CCC2=O)c1 (centres undefined),8,/,/,/,/,0
CC(C)N1C(=O)CC2(CC[N+](C)(CCOC(=O)C(c3ccccc3)c3ccccc3)CC2)C1=O (centres undefined),10,5,-1,77*[fluorescence artefact?],11,-1
Cc1ccccc1C(=O)Nc1ccc2c(C#N)c3nc4ccccc4nc3n2c1,49,3,21,89*[fluorescence artefact?],34*,0
Cc1ccc([N+](=O)[O-])cc1N=C(c1ccc([N+](=O)[O-])cc1)N1CCOCC1,-6,3,2,-13,-12,0
O=C(O)c1ccc(-c2ccc(/C=C3\NC(=O)N(Cc4ccc(Cl)cc4)C3=O)o2)cc1,38,3,33*,29,-60,0
COc1ccc(NC(=O)N(C)[C@H]2C[C@H]3c4[nH]c5ccccc5c4CCN3C(=O)[C@H]2CO)cc1,/,/,/,/,/,0
Nc1nc(-c2ccc3c(c2)NC(=O)CO3)cs1,18,0,3,78*,-16,0
Cc1cc(C)n(-c2ccc(C(=O)Nc3ccc4c(c3)OCO4)cc2)n1,4,1,7,-10,-9,0
O=C(Nc1cccc(F)c1)N1CCc2nc(NCc3cccc(Oc4ccccc4)c3)ncc2C1,/,/,/,/,/,0
COc1cccc(C(=O)N2CCC(N3CC(C)OC(C)C3)CC2)c1 (centres undefined),13,2,5,26,7,1
Cc1ccc2nc(-c3ccc(NC(=S)NC4CC(C)(C)NC(C)(C)C4)cc3)sc2c1,15,7,21,93*,22,-1
O=C(N/N=C/c1ccccc1)c1ccc(CN2C(=O)c3cccc4cccc2c34)cc1,50*,8,13,48,29,0
O=C1NN(c2cccc(Br)c2)C(=O)/C1=C/c1ccc(-c2cc([N+](=O)[O-])ccc2O)o1,19,35*,34*,80*,-2,-1
COc1cc2c(cc1N/C=C(\C#N)c1nc(-c3ccccc3)cs1)oc1ccccc12,-20,4,-5,86*,-69,-1
Cc1cccc(N2C(=O)CC(Sc3nnc(C)s3)C2=O)c1 (centres undefined),17,7,2,3,-5,0
CC1CC(C)CN(C(=O)CCC(=O)Nc2nnc(C3CCCCC3)s2)C1 (centres undefined),-5,/,/,/,/,0
Cc1ccc2c(SCC(=O)NCc3ccco3)nc(-c3ccc(F)cc3)nc2c1,59*,1,0,8,-3,-1
CCCCN(C(=O)CSCC(=O)Nc1ccc(OC)cc1)c1c(N)n(Cc2ccccc2)c(=O)[nH]c1=O,/,/,/,/,/,0
c1ccc(Cn2ncc3c(N4CCCCC4)ncnc32)cc1,-2,1,-4,74*,4,-1
SMILES,SUMO HTRF inh,p97 inhibitor,eIF4E 4G PPI,14-3-3 Bad inh,p47phox inh,TbMetRS inhib
CCN(CC(=O)NC1CCS(=O)(=O)C1)S(=O)(=O)c1ccccc1Cl (centres undefined),11,/,/,/,/,0
CN(CCOc1ccccc1)CC(O)COc1ccccc1 (centres undefined),-8,/,/,/,/,-1
Cc1c(Cl)cccc1N1CC(C(=O)Nc2nccs2)CC1=O (centres undefined),-9,2,/,/,+,0
Nc1sc2c(c1C(=O)NCCc1ccccc1)CCCC2,/,/,/,/,/,-1
O=C(NC(c1ccccc1)c1ccccc1)c1ccc(CO)cc1,11,/,/,/,/,-1
COc1ccc(OC)c(NC(=O)NNC(=O)c2cc3occc3[nH]2)c1,7,/,/,/,/,9.2*
COc1ccc(C(=O)Oc2cccnc2)cc1OC,8,3,-5,73*,-10,-1
CCCN1C(=O)/C(=C/c2c(N3CCNC(=O)C3CC(=O)OC)nc3c(C)cccn3c2=O)SC1=S (centres undefined),35,15*,-9,-3,-24,/
Cc1c(Nc2nc(-c3cccc([N+](=O)[O-])c3)cs2)c(=O)n(-c2ccccc2)n1C,14,1,-4,88*,4,0
COc1ccc(-c2nnc(-c3cc4c(ccc5ccccc54)oc3=O)o2)cc1,33,4,4,72*,32*,0
COc1ccc(/C=C(\NC(=O)c2ccco2)C(=O)NCCc2nc3ccccc3[nH]2)cc1,12,7,-5,-11,-6,2
C/C(=N\NC(=O)CN(c1ccc(Oc2ccccc2)cc1)S(C)(=O)=O)C(C)(C)C,7,1,-2,-12,-10,-1
C=CCn1c(N)c(C(=O)OC(C)CC)c2nc3ccccc3nc21 (centres undefined),39,-1,1,1,-11,0
Nc1ccc(Br)c2c1C(=O)c1ccccc1C2=O,-44,14,2,7,37*,/
C#CCN1C(=O)C(O)(CC(=O)c2ccc(OC)c(OC)c2)c2ccccc21 (centres undefined),32,1,97*,3,-16,0
CCOC(=O)C1CCN(C(=O)CCNS(=O)(=O)c2ccc(C)cc2)CC1,/,/,/,/,/,0
COc1ccc(CN2CCN(C(=O)c3cccc4ccccc34)CC2)cc1Br,1,/,/,/,/,0
OC(Cn1cnnc1)c1ccccc1 (centres undefined),20,/,/,/,/,-1
O=C(COC(=O)c1cccc2c1C(=O)c1ccccc1C2=O)NC1CCCCC1,0,-8,-2,-2,-1,0
Cc1ccc(S(=O)(=O)NCC2CCC(C(=O)NCc3cccnc3)CC2)cc1 (centres undefined),-4,5,1,0,5,0
CC(=O)Nc1cccc(-c2cc(C)c3cc4c(cc3n2)OCO4)c1,8,/,/,/,/,-1
O=C(NNC(=O)C1CCN(Cc2ccccc2)CC1)c1cccs1,1,-3,0,73*,5,0
O=C(O)CNc1ncccc1[N+](=O)[O-],9,-3,-1,-4,50*,-2
CCNC(=S)NNC(=O)c1cc(Br)cs1,29,4,3,-15,-11,0
COC(=O)C1=C(C)N(CCc2ccc(OC)cc2)C(=O)C1,-17,-3,-4,-4,92*,-1
CN(C)CC1CCCCC1OC(=O)c1ccc(S(=O)(=O)N(C)c2ccccc2)cc1 (centres undefined),8,/,/,/,/,0
